Results as given in ChEMBL document CHEMBL1150419, “Structure-activity relationships of a peptide inhibitor of the human FcRn:human IgG interaction” (Bioorg Med Chem, 2008).
pIC50: −log10 of the molar value.

The compounds below were run against IgG receptor FcRn large subunit p51 (Homo sapiens, UniProt P55899) (assay: Inhibition of human IgG binding to soluble human FcRn by ELISA).
In short: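 Biotinylated soluble human FcRn immobilized on neutravidin plates, incubated with hIgG (3 nM, constant) and peptide at varying concentrations for 2 h at 37 °C. After washing, bound hIgG detected with peroxidase-conjugated hIgG-specific Fab fragments.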

IgG receptor FcRn large subunit p51, sequence (P55899 whole entry, the tested form may be a part): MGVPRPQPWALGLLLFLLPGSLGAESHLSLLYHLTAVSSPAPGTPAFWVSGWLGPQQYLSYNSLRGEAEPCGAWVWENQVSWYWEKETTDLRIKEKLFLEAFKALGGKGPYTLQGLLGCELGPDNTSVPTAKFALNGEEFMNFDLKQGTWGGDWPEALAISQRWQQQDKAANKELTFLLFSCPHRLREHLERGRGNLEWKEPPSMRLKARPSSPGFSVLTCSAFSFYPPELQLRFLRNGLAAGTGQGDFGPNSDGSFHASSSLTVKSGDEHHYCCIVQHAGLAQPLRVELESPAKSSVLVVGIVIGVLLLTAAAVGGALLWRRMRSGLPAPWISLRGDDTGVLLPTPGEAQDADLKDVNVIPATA

SMILES | pIC50
CC(C)C[C@H](NC(=O)CNC(=O)CNC(=O)[C@H](Cc1ccccc1)NC(=O)[C@H](Cc1cnc[nH]1)N(C)C(=O)CNC(=O)[C@@H](NC(=O)[C@@H](NC(=O)[C@H](Cc1ccccc1)NC(=O)[C@@H](N)CCCN=C(N)N)C(C)(C)S)[C@@H](C)O)C(=O)N[C@@H](Cc1ccc(O)cc1)C(=O)N1CCC[C@H]1C(=O)N[C@@H](CS)C(=O)O | < 3.60
CC[C@H](C)[C@@H](NC(=O)CNC(=O)[C@H](Cc1ccccc1)NC(=O)[C@H](Cc1cnc[nH]1)NC(=O)CNC(=O)[C@@H](NC(=O)[C@@H](NC(=O)[C@H](Cc1ccccc1)NC(=O)[C@H](CCCNC(=N)N)NC(=O)[C@@H](N)CCC(N)=O)C(C)(C)S)[C@@H](C)O)C(=O)N[C@@H](CC(C)C)C(=O)N[C@@H](Cc1ccc(O)cc1)C(=O)N1CCC[C@H]1C(=O)N[C@@H](CS)C(=O)N[C@@H](CC(N)=O)C(=O)NCC(=O)N1CCC[C@H]1C(=O)O | 4.74
CC(C)C[C@@H](C(=O)N[C@@H](Cc1ccc(O)cc1)C(=O)N1CCC[C@H]1C(=O)N[C@@H](C)C(=O)O)N(C)C(=O)CN(C)C(=O)CNC(=O)[C@H](Cc1ccccc1)NC(=O)[C@H](Cc1cnc[nH]1)NC(=O)CNC(=O)[C@@H](NC(=O)[C@@H](NC(=O)[C@H](Cc1ccccc1)NC(=O)[C@@H](N)CCCNC(=N)N)C(C)C)[C@@H](C)O | 4.43
CC(C)C[C@H](NC(=O)[C@@H](C)NC(=O)CNC(=O)[C@H](Cc1ccccc1)NC(=O)[C@H](Cc1cnc[nH]1)NC(=O)CNC(=O)[C@@H](NC(=O)[C@H](CS)NC(=O)[C@H](Cc1ccccc1)NC(=O)[C@H](CCCN=C(N)N)NC(=O)[C@@H](N)CCC(N)=O)[C@@H](C)O)C(=O)N[C@@H](Cc1ccc(O)cc1)C(=O)N1CCC[C@H]1C(=O)N[C@@H](CS)C(=O)N[C@@H](CC(N)=O)C(=O)NCC(=O)N1CCC[C@H]1C(=O)O | 4.24
CC(C)C[C@H](NC(=O)CNC(=O)CNC(=O)[C@H](Cc1ccccc1)NC(=O)[C@H](Cc1cnc[nH]1)NC(=O)CNC(=O)[C@@H](NC(=O)[C@@H](NC(=O)[C@H](Cc1ccccc1)NC(=O)[C@H](CCCN=C(N)N)NC(=O)[C@@H](N)CCC(N)=O)C(C)(C)S)[C@@H](C)O)C(=O)N[C@@H](Cc1ccc(F)cc1)C(=O)N1CCC[C@H]1C(=O)N[C@@H](CS)C(=O)N[C@@H](CC(N)=O)C(=O)NCC(=O)N1CCC[C@H]1C(=O)O | 4.59
CC(C)C[C@H](NC(=O)CN1CCC[C@@H](NC(=O)[C@H](Cc2ccccc2)NC(=O)[C@H](Cc2cnc[nH]2)NC(=O)CNC(=O)[C@@H](NC(=O)[C@@H](NC(=O)[C@H](Cc2ccccc2)NC(=O)[C@@H](N)CCCN=C(N)N)C(C)C)[C@@H](C)O)C1=O)C(=O)N[C@@H](Cc1ccc(O)cc1)C(=O)N1CCC[C@H]1C(=O)N[C@@H](C)C(=O)O | 4.42
CC(C)C[C@H](NC(=O)[C@H]1CCCN1C(=O)[C@H]1CCCN1C(=O)[C@H](Cc1ccccc1)NC(=O)[C@H](Cc1cnc[nH]1)NC(=O)CNC(=O)[C@@H](NC(=O)[C@@H](NC(=O)[C@H](Cc1ccccc1)NC(=O)[C@H](CCCNC(=N)N)NC(=O)[C@@H](N)CCC(N)=O)C(C)(C)S)[C@@H](C)O)C(=O)N[C@@H](Cc1ccc(O)cc1)C(=O)N1CCC[C@H]1C(=O)N[C@@H](CS)C(=O)N[C@@H](CC(N)=O)C(=O)NCC(=O)N1CCC[C@H]1C(=O)O | 4.68
CC(C)C[C@H](NC(=O)CNC(=O)CNC(=O)[C@H](Cc1ccccn1)NC(=O)[C@H](Cc1cnc[nH]1)NC(=O)CNC(=O)[C@@H](NC(=O)[C@@H](NC(=O)[C@H](Cc1ccccc1)NC(=O)[C@H](CCCNC(=N)N)NC(=O)[C@@H](N)CCC(N)=O)C(C)(C)S)[C@@H](C)O)C(=O)N[C@@H](Cc1ccc(O)cc1)C(=O)N1CCC[C@H]1C(=O)N[C@@H](CS)C(=O)N[C@@H](CC(N)=O)C(=O)NCC(=O)N1CCC[C@H]1C(=O)O | 4.05
CC(C)C[C@H](NC(=O)CNC(=O)CNC(=O)[C@H](Cc1c[nH]c2ccccc12)NC(=O)[C@H](Cc1cnc[nH]1)NC(=O)CNC(=O)[C@@H](NC(=O)[C@@H](NC(=O)[C@H](Cc1ccccc1)NC(=O)[C@H](CCCN=C(N)N)NC(=O)[C@@H](N)CCC(N)=O)C(C)(C)S)[C@@H](C)O)C(=O)N[C@@H](Cc1ccc(O)cc1)C(=O)N1CCC[C@H]1C(=O)N[C@@H](CS)C(=O)N[C@@H](CC(N)=O)C(=O)NCC(=O)N1CCC[C@H]1C(=O)O | 4.59

Compounds with a higher pIC50, results first:

pIC50 | SMILES
4.94 | CC(C)C[C@H](NC(=O)CNC(=O)CNC(=O)[C@H](Cc1ccccc1)NC(=O)[C@H](Cc1cnc[nH]1)NC(=O)CNC(=O)[C@@H](NC(=O)[C@H](NC(=O)[C@@H](Cc1ccccc1)NC(=O)[C@H](CCCN=C(N)N)NC(=O)[C@@H](N)CCC(N)=O)C(C)(C)S)[C@@H](C)O)C(=O)N[C@@H](Cc1ccc(O)cc1)C(=O)N1CCC[C@H]1C(=O)N[C@H](CS)C(=O)N[C@@H](CC(N)=O)C(=O)NCC(=O)N1CCC[C@H]1C(=O)O
5.24 | CC(C)C[C@@H](C(=O)N[C@@H](Cc1ccc(O)cc1)C(=O)N1CCC[C@H]1C(=O)N[C@@H](CS)C(=O)O)N(C)C(=O)CN(C)C(=O)CNC(=O)[C@H](Cc1ccccc1)NC(=O)[C@H](Cc1c[nH]nn1)NC(=O)CNC(=O)[C@@H](NC(=O)[C@@H](NC(=O)[C@H](Cc1ccccc1)NC(=O)[C@@H](N)CCCNC(=N)N)C(C)(C)S)[C@@H](C)O
5.30 | CC(C)C[C@H](NC(=O)CNC(=O)[C@H]1CCCN1C(=O)[C@H](Cc1ccccc1)NC(=O)[C@H](Cc1cnc[nH]1)NC(=O)CNC(=O)[C@@H](NC(=O)[C@@H](NC(=O)[C@H](Cc1ccccc1)NC(=O)[C@H](CCCN=C(N)N)NC(=O)[C@@H](N)CCC(N)=O)C(C)(C)S)[C@@H](C)O)C(=O)N[C@@H](Cc1ccc(O)cc1)C(=O)N1CCC[C@H]1C(=O)N[C@@H](CS)C(=O)N[C@@H](CC(N)=O)C(=O)NCC(=O)N1CCC[C@H]1C(=O)O
5.37 | CC(C)C[C@H](NC(=O)[C@@H](C)NC(=O)[C@@H](Cc1ccccc1)NC(=O)[C@H](Cc1ccccc1)NC(=O)[C@H](Cc1cnc[nH]1)NC(=O)CNC(=O)[C@@H](NC(=O)[C@@H](NC(=O)[C@H](Cc1ccccc1)NC(=O)[C@H](CCCNC(=N)N)NC(=O)[C@@H](N)CCC(N)=O)C(C)(C)S)[C@@H](C)O)C(=O)N[C@@H](Cc1ccc(O)cc1)C(=O)N1CCC[C@H]1C(=O)N[C@@H](CS)C(=O)N[C@@H](CC(N)=O)C(=O)NCC(=O)N1CCC[C@H]1C(=O)O
5.39 | CC(C)C[C@H](NC(=O)CNC(=O)[C@@H](CCCN=C(N)N)NC(=O)[C@H](Cc1ccccc1)NC(=O)[C@H](Cc1cnc[nH]1)NC(=O)CNC(=O)[C@@H](NC(=O)[C@@H](NC(=O)[C@H](Cc1ccccc1)NC(=O)[C@H](CCCN=C(N)N)NC(=O)[C@@H](N)CCC(N)=O)C(C)(C)S)[C@@H](C)O)C(=O)N[C@@H](Cc1ccc(O)cc1)C(=O)N1CCC[C@H]1C(=O)N[C@@H](CS)C(=O)N[C@@H](CC(N)=O)C(=O)NCC(=O)N1CCC[C@H]1C(=O)O
5.43 | CC(C)C[C@H](NC(=O)[C@H]1CCCN1C(=O)[C@@H](C)NC(=O)[C@H](Cc1ccccc1)NC(=O)[C@H](Cc1cnc[nH]1)NC(=O)CNC(=O)[C@@H](NC(=O)[C@@H](NC(=O)[C@H](Cc1ccccc1)NC(=O)[C@H](CCCN=C(N)N)NC(=O)[C@@H](N)CCC(N)=O)C(C)(C)S)[C@@H](C)O)C(=O)N[C@@H](Cc1ccc(O)cc1)C(=O)N1CCC[C@H]1C(=O)N[C@@H](CS)C(=O)N[C@@H](CC(N)=O)C(=O)NCC(=O)N1CCC[C@H]1C(=O)O
5.44 | CC(C)C[C@H](NC(=O)CNC(=O)[C@@H](Cc1cnc[nH]1)NC(=O)[C@H](Cc1ccccc1)NC(=O)[C@H](Cc1cnc[nH]1)NC(=O)CNC(=O)[C@@H](NC(=O)[C@@H](NC(=O)[C@H](Cc1ccccc1)NC(=O)[C@H](CCCNC(=N)N)NC(=O)[C@@H](N)CCC(N)=O)C(C)(C)S)[C@@H](C)O)C(=O)N[C@@H](Cc1ccc(O)cc1)C(=O)N1CCC[C@H]1C(=O)N[C@@H](CS)C(=O)N[C@@H](CC(N)=O)C(=O)NCC(=O)N1CCC[C@H]1C(=O)O
5.62 | CC(C)C[C@@H](C(=O)N[C@@H](Cc1ccc(O)cc1)C(=O)N1CCC[C@H]1C(=O)N[C@@H](CS)C(N)=O)N(C)C(=O)CN(C)C(=O)CNC(=O)[C@H](Cc1ccccc1)NC(=O)[C@H](Cc1csc[n+]1C)NC(=O)CNC(=O)[C@@H](NC(=O)[C@@H](NC(=O)[C@H](Cc1ccccc1)NC(=O)[C@@H](N)CCCN=C(N)N)C(C)(C)S)[C@@H](C)O
5.70 | CC(C)C[C@H](NC(=O)CNC(=O)CNC(=O)[C@H](Cc1ccccc1)NC(=O)[C@H](Cc1cnc[nH]1)NC(=O)CNC(=O)[C@@H](NC(=O)[C@@H](NC(=O)[C@H](Cc1ccccc1)NC(=O)[C@@H](N)CCCN=C(N)N)C(C)(C)S)[C@@H](C)O)C(=O)N[C@@H](Cc1ccc(O)cc1)C(=O)N1CCC[C@H]1C(=O)N[C@@H](CS)C(=O)O
5.70 | CC(C)C[C@H](NC(=O)CNC(=O)CNC(=O)[C@H](Cc1ccccc1)NC(=O)[C@H](Cc1cnc[nH]1)NC(=O)CNC(=O)[C@@H](NC(=O)[C@@H](NC(=O)[C@H](Cc1ccccc1)NC(=O)[C@H](CCCNC(=N)N)NC(=O)[C@@H](N)CCC(N)=O)C(C)(C)S)[C@@H](C)O)C(=O)N[C@@H](Cc1ccc(O)cc1)C(=O)N1CCC[C@H]1C(=O)N[C@@H](CCS)C(=O)N[C@@H](CC(N)=O)C(=O)NCC(=O)N1CCC[C@H]1C(=O)O
5.85 | CC(C)C[C@H](NC(=O)[C@H]1CCCN1C(=O)CNC(=O)[C@H](Cc1ccccc1)NC(=O)[C@H](Cc1cnc[nH]1)NC(=O)CNC(=O)[C@@H](NC(=O)[C@@H](NC(=O)[C@H](Cc1ccccc1)NC(=O)[C@H](CCCNC(=N)N)NC(=O)[C@@H](N)CCC(N)=O)C(C)(C)S)[C@@H](C)O)C(=O)N[C@@H](Cc1ccc(O)cc1)C(=O)N1CCC[C@H]1C(=O)N[C@@H](CS)C(=O)N[C@@H](CC(N)=O)C(=O)NCC(=O)N1CCC[C@H]1C(=O)O
6.05 | CC(C)C[C@H](NC(=O)CN(C)C(=O)CNC(=O)[C@H](Cc1ccccc1)NC(=O)[C@H](Cc1cnc[nH]1)NC(=O)CNC(=O)[C@@H](NC(=O)[C@@H](NC(=O)[C@H](Cc1ccccc1)NC(=O)[C@H](CCCN=C(N)N)NC(=O)[C@@H](N)CCC(N)=O)C(C)(C)S)[C@@H](C)O)C(=O)N[C@@H](Cc1ccc(O)cc1)C(=O)N1CCC[C@H]1C(=O)N[C@@H](CS)C(=O)N[C@@H](CC(N)=O)C(=O)NCC(=O)N1CCC[C@H]1C(=O)O
